# Compound activity (PubChem)
# V1aR counter: V1a receptor agonism, counter-screen for OXTR agonists. activation, % at 3 µM. 0.25% of 320,000 active. CHO-V1R cells, Fluo-8 calcium fluorescence, agonist mode; 0% DMSO, 100% 3 nM vasopressin;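 active means activation above the mean activation of all tested compounds plus 3 SD, per screening run, cut at about 20% in these data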;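 further: signal is peak over basal fluorescence ratio across a 100 second FLIPR read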
# Target sequence (P37288 whole entry, looked up): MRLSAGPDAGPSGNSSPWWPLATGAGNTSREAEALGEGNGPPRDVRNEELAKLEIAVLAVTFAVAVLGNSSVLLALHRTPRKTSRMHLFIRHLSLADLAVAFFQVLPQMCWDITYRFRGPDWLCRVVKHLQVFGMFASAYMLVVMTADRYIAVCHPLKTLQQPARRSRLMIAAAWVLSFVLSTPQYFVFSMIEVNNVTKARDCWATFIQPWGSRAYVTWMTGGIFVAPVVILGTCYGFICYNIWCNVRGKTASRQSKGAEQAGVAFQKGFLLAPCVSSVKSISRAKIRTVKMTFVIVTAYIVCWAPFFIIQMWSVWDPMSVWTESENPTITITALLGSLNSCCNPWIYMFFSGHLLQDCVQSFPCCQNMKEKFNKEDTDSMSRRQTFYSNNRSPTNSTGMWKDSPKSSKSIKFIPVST
# OXTR potentiate: potentiators of human oxytocin receptor; CHO-OTR cells, Fluo-8 calcium fluorescence, potentiator mode; 0% = oxytocin EC15, 100% = EC100; AID 2445; 0.061% of 320,000 active; activation, % at 3 µM; P30559;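 active means activation above that plate's cutoff, the mean activation of tested compounds plus 3 SD, cut at about 6.6% in these data, passing the limit was not always enough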;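 further: 100% uses oxytocin at 75 nM as the full agonist control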
#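 System: human OTR in CHO cells / Also added: sub-maximal oxytocin, roughly EC15 / Control set: EC15 oxytocin low, 75 nM oxytocin high / Schedule: 6 min compound pre-incubation at room temperature, 100 s kinetic read / Compound: single-point 3.0 µM / Replication: singlicate / Technique: Fluo-8 calcium dye fluorescence / Read-out basis: % activation of max/min ratio relative to oxytocin controls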
# TRPML3 agonist: human mucolipin-3 channel agonism | Q8TDD5 | HEK293 TRPML3-YFP, Fluo-8 calcium fluorescence; 100% = the carbachol control signal | activation, % at 3 µM | 0.29% of 220,000 active;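 active means activation above its plate's cutoff, the mean activation of the plate's test wells plus 3 SD, cut at about 12% in these data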;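 further: 0% = DMSO only wells and 100% = carbachol wells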
#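 Test system: TRPML3-YFP stable HEK293 cells. Doses: single point at 3 µM. Incubation: dye loading 1 h 37 °C then 30 min ambient, 125 s read. Signal: Fluo-8 calcium dye fluorescence, ex 470-495, em 515-575 nm. Measure: percent activation from peak-to-basal fluorescence ratio, scaled between DMSO and carbachol.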
# OXTR ag: human OXTR agonism; P30559; CHO-OTR cells, Fluo-8 calcium fluorescence; normalized: DMSO 0%, oxytocin 100%; activation, % at 3 µM; 0.32% of 320,000 active; AID 2435;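 active means activation above the mean of all tested compounds plus 3 SD, cutoff set per screening run, cut at about 20% in these data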;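 further: peak over basal fluorescence ratio from a 100 s FLIPR kinetic read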
# zfTRPN1 agonist: agonists of zebrafish TRPN1 channel. AID 1424. HEK293 zebrafish TRPN1-YFP, Fluo-8 calcium fluorescence; 100% = response to 87 µM carbachol. 0.18% of 220,000 active. activation, % at 3 µM;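 active means activation above its plate's cutoff, the mean activation of test wells on that plate plus 3 SD, cut at about 19% in these data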;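 further: 0% = DMSO alone and 100% = 87 µM carbachol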
#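 Assay system: Zebrafish TRPN1-YFP in HEK293 cells | Incubation: Dye loading 1 h at 37 °C, then 30 min room temperature | Measured by: Kinetic Fluo-8 fluorescence, ex 470-495, em 515-575 nm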
# TRPN1 counter: zebrafish TRPN1 agonism as TRPML3 agonist counter-screen; activation, % at 3 µM; AID 1525; HEK293 zebrafish TRPN1-YFP, Fluo-8 calcium fluorescence; scaled: carbachol wells 100%, DMSO wells 0%; shares compounds with TRPML3 agonist; 10% of 310 active;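 active means mean activation over replicates above a set limit taken from the earlier TRPN1 channel primary screen, cut at about 19% in these data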;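 further: 100% = carbachol and 0% = 0.3% DMSO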
# TRPML3 confirm: confirmation of human TRPML3 channel agonists; shares compounds with TRPML3 agonist; HEK293 TRPML3-YFP, Fluo-8 calcium fluorescence; 100% set by carbachol, 0% by DMSO; activation, % at 3 µM; 80% of 310 active; AID 1526;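 active means activation above a set limit derived from the earlier primary screen, cut at about 12% in these data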
# An asterisk follows results filed as active; · = no result shown. Most compounds without a hit are left out; they make up all but 0.58% or so of the library.
SMILES,V1aR counter,OXTR potentiate,TRPML3 agonist,OXTR ag,zfTRPN1 agonist,TRPN1 counter,TRPML3 confirm
CC1C/C(=C/c2ccncc2)C(=O)/C(=C/c2ccncc2)C1 (stereo unspecified),9,-7,3,7,4,·,·
Cc1cc(C)cc(N2C(=O)CSC2c2cccs2)c1 (stereo unspecified),0,-15,16*,-1,-1,3,16*
O=C(O)c1cccc(-c2noc(-c3cccc(Cl)c3)n2)c1,0,-4,·,1,·,·,·
CCN1/C(=C/c2ccc3cc(C)cc(C)c3[n+]2CC)Sc2cc(C)ccc21,·,·,15*,·,50*,·,·
O=C(CNCc1ccc(F)cc1)Nc1ccc(C(=O)N2CCCCC2)cc1,4,-1,·,4,·,·,·
O=C1C(Cl)=C(N2CCN(Cc3ccccc3)CC2)C(=O)N1Cc1ccccc1,1,-2,20*,0,0,0,25*
CCOc1cc(/C=C2\SC(=Nc3ccc(CC)cc3)NC2=O)ccc1OCC(=O)O,0,-9,·,-1,·,·,·
Cc1ccc(N=c2ssnc2Cl)cc1,2,-11,1,2,-1,·,·
COc1cc(/C=C/C(=O)OCC(=O)Nc2ccc([N+](=O)[O-])cc2)ccc1O,30*,-8,5,21*,13,·,·
CCOc1ccc2c(c1)C(C)=CC(C)(C)N2S(=O)(=O)c1ccc(C)cc1,·,·,16*,·,-1,-1,33*
Cc1nn(C)cc1C(=O)Nc1ccc2c(c1)OCCO2,0,-8,·,0,·,·,·
CC(C)c1cc(C(=O)N2CCCC(Nc3ccc(F)cc3)C2)n[nH]1 (stereo unspecified),1,-5,·,0,·,·,·
CSc1nsc(SC)c1C(=O)N1CCN(S(=O)(=O)c2ccc(C)cc2)C1C(C)C (stereo unspecified),0,-13,46*,-2,-1,-2,26*
FC(F)Sc1ccc(NC(=S)NC2CCCC2)cc1,7,-13,12*,16,17,20*,7
CC(C)(C)OC(=O)NCc1ccc(CNC(=O)c2[nH]cnc2C(=O)NC2CCN(C(=O)OC(C)(C)C)CC2)cc1,0,-5,·,0,·,·,·
CCOC(=O)c1c(NC(=O)CSc2nnnn2-c2ccccc2)sc2c1CC(C)(C)NC2(C)C,3,-10,·,0,·,·,·
CCCOc1ccc(C(=O)NC(=S)NNC(=O)c2c(-c3ccccc3)noc2C)cc1,106*,-19,52*,93*,99*,·,·
COc1ccc(OC)c(N(CC(=O)N2CCCCC2)S(=O)(=O)c2ccc(OC)c(OC)c2)c1,0,-9,88*,-1,0,2,105*
COC(=O)c1ccc(NC(=O)Nc2ccc(F)cc2F)cc1,7,-2,5,3,7,·,·
Cc1cc(C)c(C2=NOC3C4CCC(C4)C23)c(C)c1 (stereo unspecified),-1,-1,24*,-2,-1,-2,104*
CCN(CC)C(=S)SCC(=O)NC12CC3CC(CC(C3)C1)C2,0,-10,12*,-3,0,0,28*
COC(=O)c1cnc(N2CCCN(S(=O)(=O)c3ccccc3)CC2)nc1C(F)(F)F,0,-13,13*,-3,0,1,13*
O=[N+]([O-])/C=C\c1ccc(N2CCCC2)c(F)c1,·,·,13*,·,11,27*,23*
Cc1cc(C)c(S(=O)(=O)Nc2ccccc2-c2ccccc2)c(C)c1,-1,-8,13*,-2,0,0,45*
C#CCOc1nc(C)cc(C)c1S(=O)(=O)c1ccccc1C,-1,6,41*,-1,-3,-3,61*
CC(=O)N1C(=O)C(=C2C=C(C)OC(C)=C2)c2ccccc21,-2,2,0,-2,26*,·,·
COC(=O)NNC(=O)C12CC3CC(CC(C3)C1)C2,0,-9,1,0,0,·,·
